# Experimental data published in publication PMC5832441 (Nature, 2017).
# What was measured:
# [1] = system: calcitonin receptor (CTR); assay: ERK1/2 phosphorylation; assay type: cell-based, human; conditions: H302A mutant, 3T3-FlpIn cells; four independent experiments in duplicate
# Outline: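 3T3-FlpIn cells grown in DMEM with 10% v/v FBS at 37°C. Transient transfection used PEI; DNA and PEI in 150mM NaCl were combined 1:6 and left 15 min before adding to the cell suspension. Cells were plated at 3 × 10⁴/well and held 48 h at 37°C, 5% CO₂ before the pERK1/2 AlphaScreen read.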
# [2] = system: calcitonin receptor (CTR); assay: Whole cell radioligand competition binding with 125I-sCT; set-up: species or system human; conditions: competition with 125I-sCT(8-32), N130D mutant; five independent experiments
# Outline: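 Cos7 cells in DMEM/10% FBS, transiently transfected with PEI (DNA:PEI 1:6 in 150mM NaCl, 15 min) and seeded at 3 × 10⁴/well for 48 h at 37°C, 5% CO₂. Total binding: 0.05 nM ¹²⁵I-sCT(8-32) alone. Nonspecific binding: co-incubation with 1 μM sCT(8-32). Each experiment normalised to its own specific binding.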
# [3] = system: HA-FLAG-3C-CTR-3C-8xHis CTR with Gs protein heterotrimer; assay: [35S]GTPγS binding on CTR expressed in insect cells; assay type: biochemical, human; conditions: insect cell membranes, absence and presence of Gs heterotrimer; four independent experiments
# CTR = conditions: cited from earlier work
# [4] = system: calcitonin receptor (CTR); assay: cAMP accumulation in transfected COS7 or 3T3-FlpIn cells; assay type: cell-based, human
# Outline: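 COS7 or 3T3-FlpIn cells transfected with PEI (DNA:PEI 1:6 in 150mM NaCl, 15 min), plated at 3 × 10⁴/well and held 48 h at 37°C, 5% CO₂. Signals converted to cAMP using a parallel standard curve, then normalised to 100 μM forskolin within each cell line. For efficacy, Black-Leff operational model (Logτ_c) applied, corrected for cell-surface expression.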
# [5] = cell surface ELISA to N-terminal epitope tag; conditions: glycan lost; control: WT CTR
molecule,measurement,setting,value
salmon calcitonin [sCT],sCT potency in phosphorylation of ERK1/2 at H302A CTR,[1],reduced potency
same,sCT affinity at N130D CTR compared to WT,[2],reduced affinity
same,"G protein activation via GTPγS binding, sCT concentration response",[3],can robustly activate Gs
same,off-rate,CTR,very slow off-rate
same,sCT-mediated cAMP efficacy at Δ414 CTR,"[4]; COS7 cells, truncation after Trp413, 5 independent experiments in duplicate",no effect on receptor function
same,sCT potency in cAMP production at H302A CTR,"[4]; H302A mutant, 3T3-FlpIn cells, four independent experiments in duplicate",reduced potency
same,sCT potency in cAMP accumulation at N130D CTR relative to WT,"[4]; N130D mutant, five independent experiments",reduce the potency
calcitonin receptor (CTR): N28D (protein) parent chain: MRFTFTSRCLALFLLLNHPTPILPAFSNQTYPTIEPKPFLYVVGRKKMMDAQYKCYDRMQQLPAYQGEGPYCNRTWDGWLCWDDTPAGVLSYQFCPDYFPDFDPSEKVTKYCDEKGVWFKHPENNRTWSNYTMCNAFTPEKLKNAYVLYYLAIVGHSLSIFTLVISLGIFVFFRSLGCQRVTLHKNMFLTYILNSMIIIIHLVEVVPNGELVRRDPVSCKILHFFHQYMMACNYFWMLCEGIYLHTLIVVAVFTEKQRLRWYYLLGWGFPLVPTTIHAITRAVYFNDNCWLSVETHLLYIIHGPVMAALVVNFFFLLNIVRVLVTKMRETHEAESHMYLKAVKATMILVPLLGIQFVVFPWRPSNKMLGKIYDYVMHSLIHFQGFFVATIYCFCNNEVQTTVKRQWAQFKIQWNQRWGRRPSNRSARAAAAAAEAGDIPIYICHQELRNEPANNQGEESAEIIPLNIIEQESSA,expression_or_secretion,[5],no change
calcitonin receptor (CTR): N73D (protein) parent chain: MRFTFTSRCLALFLLLNHPTPILPAFSNQTYPTIEPKPFLYVVGRKKMMDAQYKCYDRMQQLPAYQGEGPYCNRTWDGWLCWDDTPAGVLSYQFCPDYFPDFDPSEKVTKYCDEKGVWFKHPENNRTWSNYTMCNAFTPEKLKNAYVLYYLAIVGHSLSIFTLVISLGIFVFFRSLGCQRVTLHKNMFLTYILNSMIIIIHLVEVVPNGELVRRDPVSCKILHFFHQYMMACNYFWMLCEGIYLHTLIVVAVFTEKQRLRWYYLLGWGFPLVPTTIHAITRAVYFNDNCWLSVETHLLYIIHGPVMAALVVNFFFLLNIVRVLVTKMRETHEAESHMYLKAVKATMILVPLLGIQFVVFPWRPSNKMLGKIYDYVMHSLIHFQGFFVATIYCFCNNEVQTTVKRQWAQFKIQWNQRWGRRPSNRSARAAAAAAEAGDIPIYICHQELRNEPANNQGEESAEIIPLNIIEQESSA,expression_or_secretion,[5],no change
calcitonin receptor (CTR): N130D (protein) parent chain: MRFTFTSRCLALFLLLNHPTPILPAFSNQTYPTIEPKPFLYVVGRKKMMDAQYKCYDRMQQLPAYQGEGPYCNRTWDGWLCWDDTPAGVLSYQFCPDYFPDFDPSEKVTKYCDEKGVWFKHPENNRTWSNYTMCNAFTPEKLKNAYVLYYLAIVGHSLSIFTLVISLGIFVFFRSLGCQRVTLHKNMFLTYILNSMIIIIHLVEVVPNGELVRRDPVSCKILHFFHQYMMACNYFWMLCEGIYLHTLIVVAVFTEKQRLRWYYLLGWGFPLVPTTIHAITRAVYFNDNCWLSVETHLLYIIHGPVMAALVVNFFFLLNIVRVLVTKMRETHEAESHMYLKAVKATMILVPLLGIQFVVFPWRPSNKMLGKIYDYVMHSLIHFQGFFVATIYCFCNNEVQTTVKRQWAQFKIQWNQRWGRRPSNRSARAAAAAAEAGDIPIYICHQELRNEPANNQGEESAEIIPLNIIEQESSA,expression_or_secretion,[5],no change
calcitonin receptor (CTR): N125D (protein) parent chain: MRFTFTSRCLALFLLLNHPTPILPAFSNQTYPTIEPKPFLYVVGRKKMMDAQYKCYDRMQQLPAYQGEGPYCNRTWDGWLCWDDTPAGVLSYQFCPDYFPDFDPSEKVTKYCDEKGVWFKHPENNRTWSNYTMCNAFTPEKLKNAYVLYYLAIVGHSLSIFTLVISLGIFVFFRSLGCQRVTLHKNMFLTYILNSMIIIIHLVEVVPNGELVRRDPVSCKILHFFHQYMMACNYFWMLCEGIYLHTLIVVAVFTEKQRLRWYYLLGWGFPLVPTTIHAITRAVYFNDNCWLSVETHLLYIIHGPVMAALVVNFFFLLNIVRVLVTKMRETHEAESHMYLKAVKATMILVPLLGIQFVVFPWRPSNKMLGKIYDYVMHSLIHFQGFFVATIYCFCNNEVQTTVKRQWAQFKIQWNQRWGRRPSNRSARAAAAAAEAGDIPIYICHQELRNEPANNQGEESAEIIPLNIIEQESSA,expression_or_secretion,[5],no change
